In ChEMBL document CHEMBL1151690, “The design, synthesis, and anti-tumor mechanism study of N-phosphoryl amino acid modified resveratrol analogues” (Bioorg Med Chem, 2008):
Active and inactive are the calls of the source. No cut-off for these calls is given here.

Key:
[1] = Antiproliferative activity against human CNE1 cells after 72 hrs by MTT assay; type: functional, cell-based; details: CNE
How it was run: (§1)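 MTT assay. Cells were grown in DMEM with 10% FBS, penicillin and streptomycin at 37 °C in 5% CO2, seeded in 96-well plates and exposed to compounds at 0.5–100 μM for 72 h. They were then given MTT (5 mg/ml) for 4 h, the formazan was dissolved in DMSO and A595 was read. IC50 is the mean ± SEM of three experiments.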

[2] = (§2) Antiproliferative activity against human CNE2 cells after 72 hrs by MTT assay; type: functional, cell-based; details: CNE-2, 72 h; how it was run: as §1
CNE-2 [3] = test: as §2; type: functional, cell-based; how it was run: as §1
CNE-2 [4] = test: Antiproliferative activity against human CNE2 cells at 9.86 uM by MTT assay; type: functional, cell-based; details: TDE = time-dependent effect
How it was run: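 CNE-2 nasopharyngeal carcinoma cells were grown in DMEM with 10% FBS and penicillin/streptomycin at 37 °C under 5% CO2. Cells were seeded in 96-well plates and exposed to compound at 0.5–100 µM for 24, 48 or 72 h; tabulated values are from 72 h. MTT (5 mg/ml) was added for 4 h, formazan dissolved in DMSO, A595 read. IC50 reported as mean ± SEM, three experiments.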

HeLa = test: Antiproliferative activity against human HeLa cells after 72 hrs by MTT assay; type: functional, cell-based
How it was run: (§3)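 IC50 from 72 h of compound treatment, reported as the mean ± SEM of three experiments, with significance set at P < 0.05.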

K562 = test: Antiproliferative activity against human K-562 cells after 72 hrs by MTT assay; type: functional, cell-based; details: K562, 72 h; how it was run: as §3
CNE-2 [5] = test: Induction of apoptosis in human CNE2 cells assessed as DNA fragmentation at 50 uM after 24 hrs by agarose gel electrophoresis; type: functional, cell-based
How it was run: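 CNE-2 cells were treated at 50 μM for 24 h, with untreated cells as control. DNA was obtained by standard digestion and organic extraction, run on a 2% agarose gel and stained with ethidium bromide to detect ladders.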

[6] = Cell cycle arrest in human CNE2 cells assessed as accumulation at sub-G0-G1 phase visualized by propidium iodide staining at 50 uM after 24 hrs by flow cytometry; type: functional, cell-based; details: CNE-2
How it was run: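 CNE-2 cells were treated at 50 μM for 24 h, stained with propidium iodide and analysed by flow cytometry of DNA-content histograms. Apoptotic events were scored as the sub-G0–G1 population, and the cell-cycle phase distribution was also recorded.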

CNE-2 [7] = test: Induction of apoptosis in human CNE2 cells assessed as caspase 3-mediated PARP cleavage at 50 uM after 24 hrs by enhanced chemiluminescence detection; type: functional, cell-based
How it was run: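 CNE-2 cells were treated at 50 μM for 24 h and lysed on ice for 30 min in Tris/EDTA/NaCl/SDS/Triton/deoxycholate/PMSF buffer. Cytosolic protein (25 μg, 15,000g supernatant) was run on 12% SDS-PAGE and blotted to nitrocellulose. Blots were probed with anti-PARP (1:1000) in milk block, and the 89 kDa cleaved band was detected by ECL.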

CNE-2 [8] = test: Antiproliferative activity against human CNE2 cells at 3.45 uM by MTT assay; type: functional, cell-based; details: TDE = time-dependent effect
CNE-2 [9] = test: Induction of apoptosis in human CNE2 cells assessed as early stage apoptotic cell count at 5 uM after 24 hrs by Annexin-V-FITC/PI binding assay; type: functional
How it was run: (§4)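 CNE-2 cells were treated at 5, 10, 25 or 50 μM for 24 h, collected, washed in ice-cold PBS, stained with Annexin-V-FITC and PI, and analysed by flow cytometry. Annexin-V+/PI− cells were counted as early apoptotic and double-positive cells as late apoptotic.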

CNE-2 [10] = test: Induction of apoptosis in human CNE2 cells assessed as early stage apoptotic cell count at 10 uM after 24 hrs by Annexin-V-FITC/PI binding assay; type: functional; how it was run: as §4
CNE-2 [11] = test: Induction of apoptosis in human CNE2 cells assessed as early stage apoptotic cell count at 25 uM after 24 hrs by Annexin-V-FITC/PI binding assay; type: functional; how it was run: as §4
CNE-2 [12] = test: Induction of apoptosis in human CNE2 cells assessed as early stage apoptotic cell count at 50 uM after 24 hrs by Annexin-V-FITC/PI binding assay; type: functional; how it was run: as §4
CNE-2 [13] = test: Induction of apoptosis in human CNE2 cells assessed as late stage apoptotic cell count at 5 uM after 24 hrs by Annexin-V-FITC/PI binding assay; type: functional; how it was run: as §4
CNE-2 [14] = test: Induction of apoptosis in human CNE2 cells assessed as late stage apoptotic cell count at 10 uM after 24 hrs by Annexin-V-FITC/PI binding assay; type: functional; how it was run: as §4
CNE-2 [15] = test: Induction of apoptosis in human CNE2 cells assessed as late stage apoptotic cell count at 25 uM after 24 hrs by Annexin-V-FITC/PI binding assay; type: functional; how it was run: as §4
CNE-2 [16] = test: Induction of apoptosis in human CNE2 cells assessed as late stage apoptotic cell count at 50 uM after 24 hrs by Annexin-V-FITC/PI binding assay; type: functional; how it was run: as §4
CNE-2 [17] = test: Induction of apoptosis in human CNE2 cells assessed as increase in caspase 9 activity at 50 uM upto 24 hrs; type: functional, cell-based
How it was run: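 CNE-2 cells were treated at 50 μM for 0, 2, 4, 8, 14 and 24 h, trypsinized, PBS-washed and lysed on ice for 15 min. Lysates were spun at 20,000g at 4 °C, and 0.1 mg protein (Bradford) was incubated with Ac-LEHD-pNA for 2 h at 37 °C. pNA release was recorded at A405.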

CNE-2 [18] = test: Induction of apoptosis in human CNE2 cells assessed as intracellular ROS production visualized by DCFH-DA after 30 hrs by FACS analysis; type: functional, cell-based
How it was run: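 CNE-2 cells were treated at 50 μM for 0–30 h (0, 2, 4, 6, 8, 13, 19, 24, 30 h), trypsinized, centrifuged and PBS-washed. They were loaded with DCFH-DA (10 μM) at 37 °C for 30 min, and the percentage of cells with higher DCF fluorescence was measured by FACS.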

CNE-2 [19] = test: Antiproliferative activity against human CNE2 cells at 5.19 uM by MTT assay; type: functional, cell-based; details: TDE = time-dependent effect
CNE-2 [20] = test: Antiproliferative activity against human CNE2 cells at 5.06 uM by MTT assay; type: functional, cell-based; details: TDE = time-dependent effect

SMILES | IC50 [1] [µM] | IC50 [2] [µM] | further results
COc1cc(/C=C/c2ccc(NC(=O)CNP(=O)(OC(C)C)OC(C)C)cc2)cc(OC)c1 | 8.91 | 7.12 | –
COc1cc(/C=C/c2ccc(NC(=O)CCNP(=O)(OC(C)C)OC(C)C)cc2)cc(OC)c1 | 10.1 | 8.19 | –
CC(C)OP(=O)(NCC(=O)Nc1ccc(/C=C/c2ccccc2)cc1)OC(C)C | 7.5 | 7.01 | –
COc1cc(/C=C/c2ccc(NC(=O)[C@@H]3CCCN3P(=O)(OC(C)C)OC(C)C)cc2)cc(OC)c1 | 8.11 | 9.86 | Activity (CNE-2 [3]): Dose-dependent effect; Activity (CNE-2 [4]): tde; IC50 (HeLa): 9.53 µM; IC50 (K562): 9.15 µM; Activity (CNE-2 [5]): Active; Activity [6]: 32.1%; Activity (CNE-2 [7]): Active
CC(C)OP(=O)(NCCCCCC(=O)Nc1ccc(/C=C/c2ccccc2)cc1)OC(C)C | 8.58 | 24.3 | –
COc1cc(/C=C/c2ccc(NC(=O)[C@H](CC(C)C)NP(=O)(OC(C)C)OC(C)C)cc2)cc(OC)c1 | 55.3 | 14.3 | –
COc1cc(/C=C/c2ccc(NC(=O)CCCCNP(=O)(OC(C)C)OC(C)C)cc2)cc(OC)c1 | 5.67 | 3.45 | Activity (CNE-2 [3]): Dose-dependent effect; Activity (CNE-2 [8]): tde; IC50 (HeLa): 5.62 µM; IC50 (K562): 5.32 µM; Activity (CNE-2 [5]): Active; Activity [6]: 91.6%; Activity (CNE-2 [9]): 6.45%; Activity (CNE-2 [10]): 16.24%; Activity (CNE-2 [11]): 21.24%; Activity (CNE-2 [12]): 18.78%; Activity (CNE-2 [13]): 9.86%; Activity (CNE-2 [14]): 22.51%; Activity (CNE-2 [15]): 41.12%; Activity (CNE-2 [16]): 66.79%; Activity (CNE-2 [7]): Active; Activity (CNE-2 [17]): Active; Activity (CNE-2 [18]): Active
Nc1ccc(/C=C/c2ccccc2)cc1 [(E)-4-STYRYLANILINE] | 54.5 | 98.7 | –
CC(C)OP(=O)(NCCC(=O)Nc1ccc(/C=C/c2ccccc2)cc1)OC(C)C | 29.8 | 6.81 | –
CC(C)OP(=O)(NCCCCC(=O)Nc1ccc(/C=C/c2ccccc2)cc1)OC(C)C | 6.36 | 5.19 | Activity (CNE-2 [3]): Dose-dependent effect; Activity (CNE-2 [19]): tde; IC50 (HeLa): 9.75 µM; IC50 (K562): 9.58 µM; Activity (CNE-2 [5]): Active; Activity [6]: 45.3%; Activity (CNE-2 [7]): Active
COc1cc(/C=C/c2ccc(NC(=O)CCCCCNP(=O)(OC(C)C)OC(C)C)cc2)cc(OC)c1 | 6.37 | 5.06 | Activity (CNE-2 [3]): Dose-dependent effect; Activity (CNE-2 [20]): tde; IC50 (HeLa): 6.41 µM; IC50 (K562): 6.89 µM; Activity (CNE-2 [5]): Active; Activity [6]: 57%; Activity (CNE-2 [7]): Active
Oc1ccc(/C=C/c2cc(O)cc(O)c2)cc1 [RESVERATROL] | 67.6 | 52.3 | –
CC(C)OP(=O)(NCCCC(=O)Nc1ccc(/C=C/c2ccccc2)cc1)OC(C)C | 9.03 | 6.47 | –
COc1cc(/C=C/c2ccc(NC(=O)[C@@H](NP(=O)(OC(C)C)OC(C)C)C(C)C)cc2)cc(OC)c1 | 116 | 77.4 | –
CC(C)OP(=O)(N[C@H](C(=O)Nc1ccc(/C=C/c2ccccc2)cc1)C(C)C)OC(C)C | 49.3 | 128 | –
COc1cc(/C=C/c2ccc(NC(=O)[C@H](Cc3ccccc3)NP(=O)(OC(C)C)OC(C)C)cc2)cc(OC)c1 | 43.4 | 9.83 | –
COc1cc(/C=C/c2ccc(NC(=O)CCCNP(=O)(OC(C)C)OC(C)C)cc2)cc(OC)c1 | 12.3 | 15.2 | –
COc1cc(/C=C/c2ccc(NC(=O)[C@H](C)NP(=O)(OC(C)C)OC(C)C)cc2)cc(OC)c1 | 29.2 | 11.7 | –
CC(C)OP(=O)(N[C@@H](Cc1ccccc1)C(=O)Nc1ccc(/C=C/c2ccccc2)cc1)OC(C)C | 83.7 | 92.1 | –
CC(C)OP(=O)(OC(C)C)N1CCC[C@H]1C(=O)Nc1ccc(/C=C/c2ccccc2)cc1 | 10.1 | 12.2 | –
CC(C)OP(=O)(N[C@@H](C)C(=O)Nc1ccc(/C=C/c2ccccc2)cc1)OC(C)C | 25.4 | 12.8 | –
CC(C)C[C@H](NP(=O)(OC(C)C)OC(C)C)C(=O)Nc1ccc(/C=C/c2ccccc2)cc1 | 54.3 | 65.6 | –
